Assay outcomes as filed in PubChem.
MrgX1 PAM: positive allosteric modulators of MrgX1, primary screen, HEK293 cells, Fluo-4 calcium flux | Mas-related G-protein coupled receptor member X1 (Homo sapiens), Q96LB2 | FDSS; stronger effect = higher value | B-score at 10 µM | actives 0.63% (n = 310,000) | AID 588675, 2011;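 active = plate-corrected calcium response at least 3 library SD above typical, normal starting fluorescence, not activating the receptor alone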;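 also: compound read alongside a low EC10 to EC30 dose of BAM8-22 agonist; peak minus trough fluorescence over baseline measured at the second addition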
Target sequence (Q96LB2 whole entry, looked up): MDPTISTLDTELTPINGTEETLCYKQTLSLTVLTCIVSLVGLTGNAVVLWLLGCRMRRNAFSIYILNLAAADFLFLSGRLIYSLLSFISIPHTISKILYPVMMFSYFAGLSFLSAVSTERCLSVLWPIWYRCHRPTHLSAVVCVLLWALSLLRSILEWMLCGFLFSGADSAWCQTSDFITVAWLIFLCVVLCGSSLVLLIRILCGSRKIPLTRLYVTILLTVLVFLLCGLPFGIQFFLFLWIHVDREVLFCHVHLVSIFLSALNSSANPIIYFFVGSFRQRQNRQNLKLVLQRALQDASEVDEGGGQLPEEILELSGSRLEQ
MrgX1 antag: antagonists of human MrgX1 receptor, primary screen, HEK293 cells, Fluo-4 calcium flux | BAM8-22 antagonism; stronger effect = lower value | B-score at 10 µM | actives 1.3% (n = 310,000);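 active = calcium-response B-score plate-corrected more than 3 library SD below zero, starting fluorescence within 5 deviations, no agonist response on first addition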;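 also: peak minus trough fluorescence over baseline after final BAM8-22 challenge near maximal dose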
MrgX1 ag: agonists of human MrgX1 receptor, primary screen, HEK293 cells, Fluo-4 calcium flux | B-score at 10 µM | Mas-related G-protein coupled receptor member X1 (Homo sapiens), Q96LB2 | actives 0.44% (n = 310,000) | Fluo-4 calcium fluorescence, agonist mode; stronger effect = higher value;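 active = calcium response B-score plate-corrected fluorescence ratio at least 3 library SD, with starting fluorescence B-score inside 5 SD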
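Test system: Stable human MrgX1 HEK293 cell line | Schedule: Overnight plating before 1 h dye loading | Read-out basis: Baseline-normalised fluorescence change ratio, B-scored | Detection: Kinetic calcium dye fluorescence, Fluo-4 NW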
RGS4 pot: RGS4 potentiators or activators, primary screen, cell-based, HEK293 M3R inducible RGS4, calcium flux; carbachol calcium flux Fluo4; stronger effect = lower value; B-score at 10 µM; actives 0.92% (n = 310,000);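 active = B-score of the integrated calcium signal more than 4 SD below the library mean, with starting fluorescence not abnormally high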;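 also: negative B-score means reduced calcium response which marks RGS4 activation or potentiation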
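Assay system: Inducible-RGS4 HEK293 cells carrying M3 receptor | Schedule: Compound preincubation 20 min at room temperature before agonist | Signal: Kinetic calcium fluorescence imaging with Fluo4-AM dye, 2 µM | Read-out basis: B score from integrated fluorescence ratio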
RGS4 block: RGS4 inhibitors, primary screen, cell-based, HEK293 M3R inducible RGS4, calcium flux. Regulator of G-protein signaling 4 (Homo sapiens), P49798. actives 0.45% (n = 310,000). B-score at 10 µM. Fluo-4 calcium flux; stronger effect = higher value; triggered by carbachol at its EC20;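 active = B-score, a plate-corrected calcium signal, over three deviations above library mean, with baseline fluorescence within five deviations of library mean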;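 also: RGS4 expression induced by doxycycline in cells with stable M3 receptor; B-score is computed from the integrated fluorescence ratio over baseline after carbachol; higher B-score means a larger calcium signal and so more RGS4 inhibition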
Target sequence (P49798 whole entry, looked up): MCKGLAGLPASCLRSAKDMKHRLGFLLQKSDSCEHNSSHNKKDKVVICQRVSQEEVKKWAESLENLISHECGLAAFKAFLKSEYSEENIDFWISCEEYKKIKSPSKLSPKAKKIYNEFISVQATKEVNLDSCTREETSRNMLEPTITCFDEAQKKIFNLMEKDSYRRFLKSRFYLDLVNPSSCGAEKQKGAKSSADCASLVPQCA
MrgX1 allo conf: MrgX1 positive allosteric modulators, duplicate retest, confirmation, HEK293 cells, Fluo-4 calcium flux. actives 13% (n = 1,200). AID 602413, 2012. shares compounds with MrgX1 PAM. Fluo-4 calcium fluorescence, FDSS. activation (ratio percentage), % at 10 µM;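 active = ratio at least 3 SD above the weak peptide control, stable starting fluorescence, no direct agonism earlier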;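 also: compound followed by low BAM8-22 agonist challenge near EC20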
HEK293 Ca flux: nonspecific calcium signal in parental HEK293, confirmation, counter-screen for MrgX1 antagonist project, parental HEK293 cells, Fluo-4 calcium flux; shares compounds with MrgX1 antag; Fluo-4 calcium fluorescence, FDSS; fluorescence ratio F(max-min)/F0 at 10 µM; actives 2% (n = 4,000);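 active = duplicate-averaged calcium fluorescence ratio at least three times the standard deviation of buffer wells, a nonspecific response in parental cells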
HEK293 Ca counter: calcium response in parental HEK293 cells, primary screen, counter-screen for MrgX1 allosteric activator project, cell-based, Fluo-4 calcium flux, duplicate. Fluo-4 fluorescence ratio; stronger effect = higher value. AID 624114, 2012. actives 0.4% (n = 4,000). shares compounds with MrgX1 antag. fluorescence ratio F(max-min)/F0 at 10 µM;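 active = calcium fluorescence ratio, averaged over duplicates, at least 3 SD of the buffer-well ratio, meaning a nonspecific response in receptor-free cells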;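 also: untransfected parental HEK293 lacking MrgX1 used as counterscreen for MrgX1 allosteric activators; fluorescence change taken during the second addition on a kinetic imager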
HEK293 Ca cntr2: calcium response in parental HEK293 cells, primary screen, counter-screen for MrgX1 agonist project, cell-based, Fluo-4 calcium flux, duplicate, agonist mode; shares compounds with MrgX1 antag; Fluo-4 calcium fluorescence (FDSS); stronger effect = higher value; fluorescence ratio F(max-min)/F0 at 10 µM; actives 8.7% (n = 4,000); AID 624115, 2012;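 active = calcium fluorescence ratio at least three times the spread of buffer wells, meaning a non-specific response in parental cells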
Starred values were filed as active, the others as inactive; i = inactive; x = no result given. Hits are enriched below; roughly 3.5% of the tested compounds scored in any of these assays.

SMILES	MrgX1 PAM	MrgX1 antag	MrgX1 ag	RGS4 pot	RGS4 block	MrgX1 allo conf	HEK293 Ca flux	HEK293 Ca counter	HEK293 Ca cntr2
O=C(c1ccc(F)cc1)n1c(NCc2ccccc2)n[nH]c1=S	7.35*	i	i	i	i	i	i	i	i
COc1cc(SC)ccc1C(=O)Nc1c(C)cccc1C	i	i	i	i	i	x	x	x	x
CN(Cc1ccccc1)C(=O)c1cn(C)c2ccc(S(=O)(=O)N3CCCC3)cc2c1=O	i	i	i	i	i	x	x	x	x
CCc1ccccc1NC(=O)CCc1nc(-c2cccs2)no1	i	i	i	i	i	x	x	x	x
O=C(CCCSc1nnnn1-c1cccc2ccccc12)c1ccc(F)cc1	i	i	i	i	i	x	x	x	x
CC(=O)Nc1ccc(S(=O)(=O)Nc2nc3ccccc3nc2Nc2ccc(O)cc2)cc1	i	i	i	i	i	x	x	x	x
O=C(Nc1nnc(-c2ccco2)o1)c1cccc(Cl)c1	7.53*	i	i	i	i	i	i	i	i
Nc1c(C(=O)O)ccc2c1C(=O)c1ccccc1C2=O	i	i	i	i	i	x	x	x	x
O=C(Nc1ccccn1)c1csc2c1CCCC2	8.59*	i	i	i	i	i	i	i	i
COC(=O)c1[nH]c2ccc(C)cc2c1NC(=O)CN1CCC(C)CC1	7.84*	i	i	i	i	i	i	i	i
CNC(=S)/N=C/NOCc1c(Cl)cccc1Cl	i	i	i	i	i	x	x	x	x
O=C(C(NS(=O)(=O)c1cccs1)c1ccccc1)N1CCN(c2ccccc2)CC1 (stereo unspecified)	21.2*	i	i	i	i	i	i	i	i
O=C(COc1ccccc1F)NC12CC3CC(CC(C3)C1)C2	6.55*	i	i	i	i	i	i	i	i
COc1ccc(C2NC(=O)CCC2[N+](=O)[O-])c(OC)c1OC (stereo unspecified)	i	i	i	i	i	x	x	x	x
COc1cc(OC)cc(C2=NC3(CCC(C)CC3)NC2=S)c1 (stereo unspecified)	6.62*	i	i	i	i	i	i	i	i
CC1=NCCN1CCNC(=O)Nc1ccc(F)cc1	i	i	i	i	i	x	x	x	x
CC1CCCN(C(=O)CSc2nnc(-c3c[nH]c4ccccc34)o2)C1 (stereo unspecified)	9.51*	i	i	i	i	8.7%*	i	i	i
CC(C)(C)c1ccc(-c2nc(O)c(CC(=O)O)s2)cc1	i	i	i	i	i	x	x	x	x
CS(=O)(=O)Nc1ccc(C(=O)Nc2ccccc2-c2ccccc2)cc1	i	i	i	i	i	x	x	x	x
CCNC(=O)CN1c2cccc3cccc(c23)S1(=O)=O	21.8*	i	i	i	i	i	i	i	i
CCSc1nc2c(c(=O)[nH]1)C(c1cccnc1)C(C(=O)OC)=C(C)N2 (stereo unspecified)	8.53*	i	i	i	i	i	i	i	i
NC(=O)C1CCN(C(=O)CCC(=O)c2ccc(Br)cc2)CC1	8.67*	i	i	i	i	i	i	i	i
CCc1noc(C)c1C(=O)Nc1nc(-c2cc(OC)ccc2OC)cs1	i	i	i	i	i	x	x	x	x
CC1CCCCN1CC(=O)Nc1ccc(N2CCCCCC2)cc1 (stereo unspecified)	i	i	i	i	i	x	x	x	x
N#Cc1ccc(CNC(=O)N2CCOCC2)cc1	i	i	i	i	i	x	x	x	x
SMILES	MrgX1 PAM	MrgX1 antag	MrgX1 ag	RGS4 pot	RGS4 block	MrgX1 allo conf	HEK293 Ca flux	HEK293 Ca counter	HEK293 Ca cntr2
COC(=O)c1ccc(-c2ccc(/C=N/NC(=O)Cc3nnc(N)s3)o2)cc1	i	i	i	i	i	x	x	x	x
O=C(CN(c1ccccc1)S(=O)(=O)c1ccc(Cl)cc1)Nc1cccnc1	i	i	i	i	i	x	x	x	x
Cc1ccc(/C=N/NC(=O)Cc2c(F)cccc2Cl)s1	i	i	i	i	i	x	x	x	x
COc1cccc(NC(=O)CN(C2=NC3CS(=O)(=O)CC3S2)c2cccc(C)c2)c1 (stereo unspecified)	i	i	i	i	i	x	x	x	x
N#C/C(C(=O)NCc1ccccc1)=C1/SC(Cc2ccc(Cl)cc2)C(=O)N1c1ccccc1 (stereo unspecified)	i	i	i	i	i	x	x	x	x
CCOc1cc(C(=O)Nc2cc3c(cc2N2CCOCC2)n(C)c(=O)n3C)cc(OCC)c1OCC	i	i	i	i	i	x	x	x	x
CC(C)P(=O)(c1cccc(C(=O)O)c1)C(C)C	i	i	i	i	i	x	x	x	x
COc1ccc(N=C2SCC(=O)N2Cc2ccccc2)cc1	10.7*	i	i	i	i	i	i	i	i
Cc1ccc(-c2csc(NC(=O)c3ccccc3Cl)c2C(=O)O)cc1	6.56*	i	i	i	i	i	i	i	i
C/C(Cl)=C\Cn1c(NCCc2ccccc2)nc2c1c(=O)n(C)c(=O)n2C	i	i	i	i	i	x	x	x	x
CC(=O)Nc1ccc(S(=O)(=O)NCc2ccc(C(=O)N3CCOCC3)cc2)cc1	7.38*	i	i	i	i	i	i	i	i
CC1CCCC(NC(=O)CN2C(=O)c3cccnc3Oc3ccc(Cl)cc32)C1C (stereo unspecified)	11*	i	i	i	i	i	i	i	77.8*
